# Measurements taken from ChEMBL document CHEMBL3864132, “Free fatty acid receptor 1 (GPR40) agonists containing spirocyclic periphery inspired by LY2881835” (Bioorg Med Chem, 2016).
# Columns and labels:
# [1] = target: T1, Free fatty acid receptor 1 (Homo sapiens, UniProt O14842); test: Agonist activity at human FFA1 receptor expressed in CHO cells assessed as induction of Ca2+ flux by fluo-8 dye based FLIPR assay; format: functional, cell-based
# In short: (§1)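 CHO cells stably expressing human GPR40 seeded 24 h before assay, loaded 1 h with Fluo-8 calcium dye, read on FLIPR. Agonist response taken as maximum fluorescence change over baseline; concentration-response curves fitted for EC50. Efficacy expressed relative to GW9508 at 5 μM.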
# [2] = target: T1, Free fatty acid receptor 1; test: Agonist activity at human FFA1 receptor expressed in CHO cells assessed as induction of Ca2+ flux by fluo-8 dye based FLIPR assay relative to GW9508; format: functional, cell-based; in short: as §1
# [3] = Apparent permeability from apical to basolateral side in human Caco2 cells at 10 uM by HPLC-MS analysis; format: ADME, cell-based; details: Caco-2
# In short: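 Apical-to-basolateral transport across Caco-2 monolayers, integrity checked by TEER in every well. Compound at 10 μM, acceptor concentrations by HPLC-MS. Papp = (VA/(area × time)) × ([drug]acc/[drug]initial,donor), insert area 0.31 cm², in 10^-6 cm/s. Mean of n = 2.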
# [4] = target: T2, Free fatty acid receptor 2 (Homo sapiens, UniProt O15552); test: Agonist activity at human FFA2 receptor expressed in CHO cells assessed as induction of Ca2+ flux by fluo-8 dye based FLIPR assay; format: functional, cell-based
# T2 sequence (O15552 whole entry): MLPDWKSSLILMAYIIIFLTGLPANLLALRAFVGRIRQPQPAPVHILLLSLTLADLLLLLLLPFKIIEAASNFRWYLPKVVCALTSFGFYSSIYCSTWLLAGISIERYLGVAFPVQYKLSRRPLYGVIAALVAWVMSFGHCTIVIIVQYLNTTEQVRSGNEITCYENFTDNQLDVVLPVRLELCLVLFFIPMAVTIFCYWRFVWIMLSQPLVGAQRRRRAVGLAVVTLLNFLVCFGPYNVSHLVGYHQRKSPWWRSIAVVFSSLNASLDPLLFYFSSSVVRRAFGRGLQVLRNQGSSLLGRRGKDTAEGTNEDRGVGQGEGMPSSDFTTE
# In short: (§2)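 CHO lines stably expressing the respective receptor (GPR43, GPR41 or GPR120) used for specificity screening. Cells loaded 1 h with Fluo-8 calcium dye and read by FLIPR; maximum fluorescence change over baseline taken as agonist response.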
# [5] = target: T3, Free fatty acid receptor 4 (Homo sapiens, UniProt Q5NUL3); test: Agonist activity at human FFA4 receptor expressed in CHO cells assessed as induction of Ca2+ flux by fluo-8 dye based FLIPR assay; format: functional, cell-based; in short: as §2
# T3 sequence (Q5NUL3 whole entry): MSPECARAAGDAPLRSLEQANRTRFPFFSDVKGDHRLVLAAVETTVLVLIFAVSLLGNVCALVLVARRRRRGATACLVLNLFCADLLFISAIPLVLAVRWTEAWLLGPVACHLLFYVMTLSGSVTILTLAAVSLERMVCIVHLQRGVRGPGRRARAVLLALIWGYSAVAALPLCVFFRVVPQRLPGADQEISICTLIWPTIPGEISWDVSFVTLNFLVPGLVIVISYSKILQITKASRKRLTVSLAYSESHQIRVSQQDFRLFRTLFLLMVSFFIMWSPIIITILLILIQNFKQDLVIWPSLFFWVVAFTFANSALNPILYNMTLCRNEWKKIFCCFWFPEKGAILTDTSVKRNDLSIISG
# [6] = Protein binding in human plasma at 1 uM after 5 hrs by HPLC-MS/MS analysis; format: ADME, cell-free; details: read-out: PPB (converted)
# In short: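 Equilibrium dialysis (12–14 kDa MWCO) of plasma spiked at 1 μM (1% solvent) against PBS pH 7.4, 5 h at 37°C with shaking, quadruplicates. Chambers matrix-matched, precipitated with acetonitrile and analysed by HPLC-MS/MS. Bound % = (1 − buffer/plasma peak area) × 100; recovery checked against undialyzed spiked plasma.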
# [7] = target: T4, Free fatty acid receptor 3 (Homo sapiens, UniProt O14843); test: Agonist activity at human FFA3 receptor expressed in CHO cells assessed as induction of Ca2+ flux by fluo-8 dye based FLIPR assay; format: functional, cell-based; in short: as §2
# T4 sequence (O14843 whole entry): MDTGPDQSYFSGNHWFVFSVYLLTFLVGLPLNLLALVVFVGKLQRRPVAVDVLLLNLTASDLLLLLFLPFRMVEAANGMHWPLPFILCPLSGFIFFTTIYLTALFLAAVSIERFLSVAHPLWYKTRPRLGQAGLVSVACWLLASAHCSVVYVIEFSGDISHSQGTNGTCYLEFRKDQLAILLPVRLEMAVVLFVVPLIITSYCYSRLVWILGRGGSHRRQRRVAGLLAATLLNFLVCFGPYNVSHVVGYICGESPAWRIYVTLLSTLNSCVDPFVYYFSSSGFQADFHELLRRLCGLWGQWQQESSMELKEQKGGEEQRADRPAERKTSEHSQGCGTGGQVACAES
# [8] = Half life in BALB/c mouse liver microsomes at 2 uM by HPLC-MS analysis; format: ADME
# In short: (§3)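 Pooled liver microsomes from male BALB/c mice at 0.42 mg protein/ml in 100 mM potassium phosphate pH 7.4 with MgCl2, NADPH and a G6P/G6PDH regenerating system. Compound 2 μM (1.6% solvent), 37°C, five time points over 40 min, duplicates. Quenched in acetonitrile, analysed by HPLC-MS/MS. kel from ln(AUC) versus time; T1/2 = 0.693/kel; CLint scaled to incubation volume per mg microsomes.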
# [9] = Kinetic aqueous solubility of the compound in PBS buffer […] at pH 7.4 after 2 hrs by UV-Visible spectrophotometric analysis; format: physicochemical; details: read-out: Kinetic_solubility
# In short: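 Equilibrated 2 h at 25°C with shaking, then filtered. Filtrates read by UV-Vis scan against 0–400 μM calibration curves in methanol/PBS.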
# [10] = Intrinsic clearance in BALB/c mouse liver microsomes at 2 uM up to 40 mins by HPLC-MS analysis; format: ADME; in short: as §3
# [11] = Observed AUC infinity in JAXC57BL/6J mouse at 10 mg/kg, po administered through plastic gavage as single dose measured up to 240 mins by HPLC-MS analysis; format: ADME, organism-based; set-up: dose 10 mg/kg, time infinity, route oral; details: C57BL/6J, in vivo
# In short: (§4)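 Male C57BL/6J mice dosed orally by gavage, 10 mg/kg single dose in 10% β-cyclodextrin (5 ml/kg). Plasma sampled at 30, 60, 120, 240 and 360 min (n=5 per time point), with 360 min excluded from calculations. HPLC-MS/MS quantitation; Cmax, Tmax and AUC from group data by linear trapezoidal rule.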
# [12] = Tmax in JAXC57BL/6J mouse at 10 mg/kg, iv through bolus administration measured after 10 to 240 mins by HPLC-MS analysis; format: ADME, organism-based; details: C57BL/6J, in vivo
# In short: (§5)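 Male C57BL/6J mice given 10 mg/kg as tail-vein bolus in 10% β-cyclodextrin (5 ml/kg). Plasma by cardiac puncture at 10, 30, 60, 120 and 240 min (n=5 per time point), stored at -70°C. Levels by HPLC-MS/MS; parameters from group data by linear trapezoidal rule.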
# [13] = Cmax in JAXC57BL/6J mouse at 10 mg/kg, po administered through plastic gavage as single dose measured up to 240 mins by HPLC-MS analysis; format: ADME, organism-based; set-up: dose 10 mg/kg, route oral; details: C57BL/6J, in vivo; in short: as §4
# [14] = Cmax in JAXC57BL/6J mouse at 10 mg/kg, iv through bolus administration measured after 10 to 240 mins by HPLC-MS analysis; format: ADME, organism-based; set-up: dose 10 mg/kg, route intravenous; details: C57BL/6J, in vivo; in short: as §5
# [15] = Observed AUC infinity in JAXC57BL/6J mouse at 10 mg/kg, iv through bolus administration measured after 10 to 240 mins by HPLC-MS analysis; format: ADME, organism-based; set-up: dose 10 mg/kg, route intravenous, time infinity; details: C57BL/6J, in vivo; in short: as §5
# [16] = Tmax in JAXC57BL/6J mouse at 10 mg/kg, po administered through plastic gavage as single dose by HPLC-MS analysis; format: ADME, organism-based; details: C57BL/6J, in vivo; in short: as §4
# [17] = Oral bioavailability in JAXC57BL/6J mouse at 10 mg/kg administered through plastic gavage as single dose measured up to 240 mins by HPLC-MS analysis; format: ADME, organism-based; details: C57BL/6J, in vivo
# In short: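 F = AUC0-∞ oral / AUC0-∞ i.v. × 100%, from male C57BL/6J mice given 10 mg/kg in 10% β-cyclodextrin by gavage or tail-vein bolus. n=5 per time point; plasma drug by HPLC-MS/MS.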
# T1 sequence (O14842 whole entry): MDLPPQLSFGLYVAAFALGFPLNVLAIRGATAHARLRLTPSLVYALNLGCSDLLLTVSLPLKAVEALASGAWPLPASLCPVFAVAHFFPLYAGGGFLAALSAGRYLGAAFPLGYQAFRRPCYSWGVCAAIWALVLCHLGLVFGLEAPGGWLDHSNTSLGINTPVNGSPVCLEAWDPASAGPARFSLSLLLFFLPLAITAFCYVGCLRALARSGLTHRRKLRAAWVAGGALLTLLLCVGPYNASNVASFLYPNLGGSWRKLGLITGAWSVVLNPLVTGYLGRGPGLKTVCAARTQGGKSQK
compound,measurement,setting,value
O=C(O)CCc1ccc(OCc2ccc(CN3CCC4(CC3)CC(Cc3ccccc3F)CCO4)cc2)cc1 (stereo unspecified),EC50,[1],0.81 µM
same,Emax,[2],95%
O=C(O)CCc1ccc(OCc2ccc(CN3CCC4(CC3)CC(OCC3CC3)CCO4)cc2)cc1 (stereo unspecified),EC50,[1],> 20 µM
Cl.O=C(O)CCc1ccc(OCc2ccc(CN3CCC4(CC3)CC(Cc3ccccc3)CCO4)cc2)cc1 (stereo unspecified),EC50,[1],0.055 µM
same,Emax,[2],93%
same,Papp A→B at 10 µM,[3],12 ×10⁻⁶ cm/s
same,EC50,[4],> 10 µM
same,EC50,[5],> 10 µM
same,"fraction unbound at 5 h, 1 µM",[6],0.012
same,EC50,[7],> 10 µM
same,half-life at 2 µM,[8],8.5 min
same,solubility kinetic at 2 h,[9],151 µM
same,"CLint at 40 min, 2 µM",[10],196 µL/min/mg
O=C(O)CCc1ccc(OCc2ccc(CN3CCC4(CCCCO4)CC3)cc2)cc1,EC50,[1],> 20 µM
O=C(O)CCc1ccc(OCc2ccc(CN3CCC4(CC3)CC(OCc3cccc(F)c3)CCO4)cc2)cc1 (stereo unspecified),EC50,[1],1.3 µM
same,Emax,[2],98%
O=C(O)CCc1ccc(OCc2ccc(CN3CCC4(CC3)CC(Cc3nc(C5CC5)no3)CCO4)cc2)cc1 (stereo unspecified),EC50,[1],4.54 µM
same,Emax,[2],53%
O=C(O)CCc1ccc(OCc2ccc(CN3CCC4(CC3)CC(OCc3ccc(C(F)(F)F)cc3)CCO4)cc2)cc1 (stereo unspecified),EC50,[1],> 20 µM
Cl.O=C(O)CCc1ccc(OCc2ccc(CN3CCC4(CC3)CC(Cc3ccc(F)cc3)CCO4)cc2)cc1 (stereo unspecified),EC50,[1],0.41 µM
same,Emax,[2],88%
same,Papp A→B at 10 µM,[3],8.7 ×10⁻⁶ cm/s
same,EC50,[4],> 10 µM
same,AUC(0-inf),[11],184 ng·h/mL
same,Tmax,[12],10 min
same,Cmax,[13],226 ng/mL
same,Cmax,[14],2770 ng/mL
same,AUC(0-inf),[15],1790 ng·h/mL
same,Tmax,[16],30 min
same,EC50,[5],> 10 µM
same,"fraction unbound at 5 h, 1 µM",[6],0.017
same,bioavailability,[17],10.3%
same,EC50,[7],> 10 µM
same,half-life at 2 µM,[8],23.4 min
same,solubility kinetic at 2 h,[9],143 µM
same,"CLint at 40 min, 2 µM",[10],71.3 µL/min/mg
O=C(O)CCc1ccc(OCc2ccc(CN3CCC4(CC3)CC(OCc3ccccc3)CCO4)cc2)cc1 (stereo unspecified),EC50,[1],1.16 µM
same,Emax,[2],100%
O=C(O)CCc1ccc(OCc2ccc(CN3CCC4(CC3)CC(OCc3ccc(F)cc3)CCO4)cc2)cc1 (stereo unspecified),EC50,[1],2.01 µM
same,Emax,[2],75%
CC1CCOC2(CCN(Cc3ccc(COc4ccc(CCC(=O)O)cc4)cc3)CC2)C1 (stereo unspecified),EC50,[1],> 20 µM
